Measured values from article PMC7781011 (Journal of Inflammation Research, 2020).

Assays:
Format in all cases: biochemical
rat COX-1 = target: T1, rat COX-1 (Rattus norvegicus, UniProt Q63921); assay: Cell-free fluorometric COX-1 assay
T1 sequence (Q63921 27-602): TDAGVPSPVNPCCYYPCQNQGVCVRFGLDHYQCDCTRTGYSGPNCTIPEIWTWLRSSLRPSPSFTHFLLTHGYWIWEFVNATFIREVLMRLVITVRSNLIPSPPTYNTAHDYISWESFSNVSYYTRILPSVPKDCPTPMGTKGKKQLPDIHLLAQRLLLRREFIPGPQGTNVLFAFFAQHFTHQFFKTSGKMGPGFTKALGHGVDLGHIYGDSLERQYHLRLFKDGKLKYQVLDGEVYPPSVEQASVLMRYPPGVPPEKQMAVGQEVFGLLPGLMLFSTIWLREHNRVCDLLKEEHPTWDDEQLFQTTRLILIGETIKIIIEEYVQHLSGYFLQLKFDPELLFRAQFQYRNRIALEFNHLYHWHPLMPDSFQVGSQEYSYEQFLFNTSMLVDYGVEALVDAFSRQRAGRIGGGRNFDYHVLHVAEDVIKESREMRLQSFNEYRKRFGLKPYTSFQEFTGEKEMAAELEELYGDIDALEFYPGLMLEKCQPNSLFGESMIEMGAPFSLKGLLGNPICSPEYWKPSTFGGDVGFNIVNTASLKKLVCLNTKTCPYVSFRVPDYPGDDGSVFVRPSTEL

human mPGES-1 = target: T2, human mPGES-1 (Homo sapiens, UniProt O14684); assay: Cell-free mPGES-1 assay
T2 sequence (O14684 1-152): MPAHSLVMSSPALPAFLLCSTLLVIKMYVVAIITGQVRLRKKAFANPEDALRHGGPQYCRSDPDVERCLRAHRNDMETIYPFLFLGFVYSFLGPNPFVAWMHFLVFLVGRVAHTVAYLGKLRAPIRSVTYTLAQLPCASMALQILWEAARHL
Outline: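 Enzyme in 15 mM Tris-HCl pH 7.4 with 1 mM GSH, preincubated 20 min with compound (0.1–100 µM); plate held 15 min at 20°C. PGH2 (final 2.8 µM) added, 45 s at room temperature, then stopped with SnCl2 in 1N HCl. PGE2 by ELISA, in triplicate, % inhibition versus untreated. Human enzyme from E. coli or commercial; mouse enzyme from vas deferens/seminal vesicles. IC50 by four-parameter nonlinear regression.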

mouse COX-1 = target: T3, mouse COX-1 (Mus musculus, UniProt P22437); assay: Cell-free fluorometric COX-1 assay
T3 sequence (P22437 27-602): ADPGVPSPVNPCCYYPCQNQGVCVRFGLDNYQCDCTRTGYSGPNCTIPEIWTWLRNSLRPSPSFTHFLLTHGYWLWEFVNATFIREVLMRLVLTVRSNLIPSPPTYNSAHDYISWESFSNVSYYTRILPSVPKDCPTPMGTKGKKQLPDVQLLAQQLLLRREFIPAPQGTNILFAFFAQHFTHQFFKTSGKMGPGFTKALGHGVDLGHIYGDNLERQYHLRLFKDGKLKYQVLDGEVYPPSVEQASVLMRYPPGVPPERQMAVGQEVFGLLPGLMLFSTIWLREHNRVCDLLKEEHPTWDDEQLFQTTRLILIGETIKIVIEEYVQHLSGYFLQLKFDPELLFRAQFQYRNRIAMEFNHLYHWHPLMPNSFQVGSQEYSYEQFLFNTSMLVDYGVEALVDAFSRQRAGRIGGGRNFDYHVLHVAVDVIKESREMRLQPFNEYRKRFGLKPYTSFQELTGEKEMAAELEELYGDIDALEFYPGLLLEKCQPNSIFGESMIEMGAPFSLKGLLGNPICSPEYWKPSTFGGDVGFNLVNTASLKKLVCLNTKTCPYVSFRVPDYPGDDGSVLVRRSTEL

mouse COX-2 = target: T4, mouse COX-2 (Mus musculus, UniProt Q05769); assay: Cell-free fluorometric COX-2 assay
T4 sequence (Q05769 18-604): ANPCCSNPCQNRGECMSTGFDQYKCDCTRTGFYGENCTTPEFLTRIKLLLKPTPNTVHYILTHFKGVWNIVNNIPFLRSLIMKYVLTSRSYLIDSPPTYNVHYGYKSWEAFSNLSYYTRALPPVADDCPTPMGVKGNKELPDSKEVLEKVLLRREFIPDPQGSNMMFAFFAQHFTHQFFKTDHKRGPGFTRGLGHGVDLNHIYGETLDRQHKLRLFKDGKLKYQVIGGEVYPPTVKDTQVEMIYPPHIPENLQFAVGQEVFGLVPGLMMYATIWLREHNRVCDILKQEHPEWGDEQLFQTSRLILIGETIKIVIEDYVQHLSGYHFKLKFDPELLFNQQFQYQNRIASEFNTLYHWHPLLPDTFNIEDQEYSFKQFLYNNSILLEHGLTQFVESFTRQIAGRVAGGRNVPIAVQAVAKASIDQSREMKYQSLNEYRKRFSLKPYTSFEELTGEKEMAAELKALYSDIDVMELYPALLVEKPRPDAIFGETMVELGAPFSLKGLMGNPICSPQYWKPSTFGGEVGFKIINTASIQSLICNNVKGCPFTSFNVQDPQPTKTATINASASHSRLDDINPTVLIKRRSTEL

human 5-LOX = target: T5, human 5-LOX (Homo sapiens, UniProt P09917); assay: Cell-free fluorometric 5-LOX assay; settings: IC50 5-LOX
T5 sequence (P09917 1-674): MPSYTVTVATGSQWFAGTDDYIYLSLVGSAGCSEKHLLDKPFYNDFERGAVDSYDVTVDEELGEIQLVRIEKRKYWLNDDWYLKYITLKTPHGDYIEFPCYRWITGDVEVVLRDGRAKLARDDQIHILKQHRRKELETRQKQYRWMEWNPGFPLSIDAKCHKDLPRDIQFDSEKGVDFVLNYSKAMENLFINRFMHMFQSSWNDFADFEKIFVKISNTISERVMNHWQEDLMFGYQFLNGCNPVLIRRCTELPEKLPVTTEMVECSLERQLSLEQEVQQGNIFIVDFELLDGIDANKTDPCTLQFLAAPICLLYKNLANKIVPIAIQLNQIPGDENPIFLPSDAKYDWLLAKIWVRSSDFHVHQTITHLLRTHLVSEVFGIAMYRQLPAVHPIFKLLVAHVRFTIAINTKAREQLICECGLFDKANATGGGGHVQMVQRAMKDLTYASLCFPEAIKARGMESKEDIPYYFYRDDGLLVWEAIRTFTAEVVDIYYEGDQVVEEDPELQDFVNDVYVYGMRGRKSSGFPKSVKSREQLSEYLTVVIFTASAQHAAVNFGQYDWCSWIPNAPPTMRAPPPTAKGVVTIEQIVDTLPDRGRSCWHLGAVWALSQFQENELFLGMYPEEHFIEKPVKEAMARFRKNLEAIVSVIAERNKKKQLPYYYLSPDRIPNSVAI

[1] = cell-free, mouse, up to the tested range of 1 mM

Row | IC50 (rat COX-1) [nM] | IC50 (mouse COX-1) [nM] | IC50 (mouse COX-2) [nM] | Structure (SMILES) | inhibition of COX-1 activity (rat COX-1; cell-free, rat, up to the tested range of 1 mM) | IC50 (human mPGES-1) [nM] | inhibition of COX-1 activity (mouse COX-1; [1]) | inhibition of COX-2 activity (mouse COX-2; [1]) | IC50 (human 5-LOX) [nM]
1 |  |  |  | CC1(C)Cc2c(-c3ccccc3)c(-c3ccc(Cl)cc3)c(CC(=O)NCC(=O)O)n2C1 [LFA-9, 2-[[2-[2-(4-chlorophenyl)-6,6-dimethyl-1-phenyl-5,7-dihydropyrrolizin-3-yl]acetyl]amino]acetic acid] | did not show inhibition | 870 | did not show inhibition | did not show inhibition | 2750
2 | 1810 | 1740 | 2010 | CC1(C)Cc2c(-c3ccccc3)c(-c3ccc(Cl)cc3)c(CC(=O)O)n2C1 [Licofelone, reference compound] |  | 14000 |  |  | 2130
